The subject of assay [1] is Rattus norvegicus. As to the kind of experiment: Induction of acetylcholine release in Harlan Wistar rat parietal cortex at 10 mg/kg, ip measured within 120 mins by microdialysis method. The arrangement: dose 10 mg/kg. In kind it is functional, organism-based. The procedure, abridged: (§1)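 Microdialysis in the parietal cortex of male Wistar rats, with a horizontal tube implanted at AP 0.5 mm and H 2.3 mm from bregma. One day after surgery the tube was perfused with Ringer containing physostigmine. After a 1 h settling period, 20-min fractions were collected into HCl. Drug was given ip in 1% CMC at time 0. ACh was measured by HPLC with electrochemical detection, n = 6 rats.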

Assay [2] relates to Rattus norvegicus. The assay is described as follows: Induction of acetylcholine release in Harlan Wistar rat parietal cortex at 10 mg/kg, ip after 60 to 80 mins by microdialysis method. Also noted: dose 10 mg/kg. In kind it is functional, organism-based. The gist of the method: as §1
The target in assay [3] is T1, Gamma-aminobutyric acid receptor subunit alpha-5 (Homo sapiens) (UniProt P31644).
T1 sequence (whole entry): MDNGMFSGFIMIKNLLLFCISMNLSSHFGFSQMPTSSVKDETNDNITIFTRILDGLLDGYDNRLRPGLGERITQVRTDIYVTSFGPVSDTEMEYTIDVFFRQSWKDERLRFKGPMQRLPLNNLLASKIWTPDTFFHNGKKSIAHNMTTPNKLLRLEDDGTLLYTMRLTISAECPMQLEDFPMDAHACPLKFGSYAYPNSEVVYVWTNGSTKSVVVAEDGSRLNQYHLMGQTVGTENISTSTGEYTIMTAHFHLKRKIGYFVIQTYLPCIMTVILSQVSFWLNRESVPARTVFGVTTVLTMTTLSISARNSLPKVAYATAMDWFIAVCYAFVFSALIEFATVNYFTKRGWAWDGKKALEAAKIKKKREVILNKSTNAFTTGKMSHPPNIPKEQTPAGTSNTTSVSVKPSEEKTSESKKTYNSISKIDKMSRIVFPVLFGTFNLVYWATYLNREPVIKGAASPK
The assay is described as follows: Displacement of [3H]Ro15-1788 from recombinant GABA-A alpha5beta2gamma2 receptor benzodiazepine binding site (unknown origin) at 10 uM after 1 hr relative to control. (In general: In a radioligand displacement assay an active substance lowers the binding of a labelled ligand.)

Assay [4] addresses GABA A receptor alpha-2/beta-2/gamma-2 (Homo sapiens) (UniProt P47870+P18507+P47869). As to the kind of experiment: Displacement of [3H]Ro15-1788 from recombinant GABA-A alpha2beta2gamma2 receptor benzodiazepine binding site (unknown origin) at 10 uM after 1 hr relative to control. In kind it is protein-complex assay. The gist of the method: (§2)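 Membranes came from clonal mammalian cell lines expressing α1β2γ2, α2β2γ2 or α5β3γ2 receptors, grown in MEM/EBSS with 10% FCS at 37 °C. Membranes were resuspended in 10 mM potassium phosphate, pH 7.4, with 100 mM KCl. Assays used 1–2 nM [3H]Ro15-1788 and test compound from 10^-9 to 10^-5 M, at least six concentrations. Diazepam at 10^-5 M defined nonspecific binding. Incubation ran 1 h at 4 °C. Single-point % inhibition was measured at 10 µM, and Ki by curve fitting; n = 5, in duplicate.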

Assay [5] addresses T2, GABA-A receptor; alpha-1/beta-2/gamma-2 (Homo sapiens, UniProt P14867+P18507+P47870).
T2 sequence (P14867 whole entry): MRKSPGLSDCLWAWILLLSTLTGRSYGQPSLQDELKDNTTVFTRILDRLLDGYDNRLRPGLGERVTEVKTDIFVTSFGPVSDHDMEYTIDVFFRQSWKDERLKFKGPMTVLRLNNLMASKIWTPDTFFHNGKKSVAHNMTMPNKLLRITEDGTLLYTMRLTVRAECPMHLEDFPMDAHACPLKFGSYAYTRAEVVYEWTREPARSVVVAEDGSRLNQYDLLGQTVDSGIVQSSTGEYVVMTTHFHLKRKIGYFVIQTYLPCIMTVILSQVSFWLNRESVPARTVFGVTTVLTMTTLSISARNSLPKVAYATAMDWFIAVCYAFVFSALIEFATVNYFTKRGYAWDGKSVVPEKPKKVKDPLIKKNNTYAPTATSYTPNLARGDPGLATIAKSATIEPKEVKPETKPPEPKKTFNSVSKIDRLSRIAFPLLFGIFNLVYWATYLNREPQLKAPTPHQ
T2 sequence (P47870 whole entry): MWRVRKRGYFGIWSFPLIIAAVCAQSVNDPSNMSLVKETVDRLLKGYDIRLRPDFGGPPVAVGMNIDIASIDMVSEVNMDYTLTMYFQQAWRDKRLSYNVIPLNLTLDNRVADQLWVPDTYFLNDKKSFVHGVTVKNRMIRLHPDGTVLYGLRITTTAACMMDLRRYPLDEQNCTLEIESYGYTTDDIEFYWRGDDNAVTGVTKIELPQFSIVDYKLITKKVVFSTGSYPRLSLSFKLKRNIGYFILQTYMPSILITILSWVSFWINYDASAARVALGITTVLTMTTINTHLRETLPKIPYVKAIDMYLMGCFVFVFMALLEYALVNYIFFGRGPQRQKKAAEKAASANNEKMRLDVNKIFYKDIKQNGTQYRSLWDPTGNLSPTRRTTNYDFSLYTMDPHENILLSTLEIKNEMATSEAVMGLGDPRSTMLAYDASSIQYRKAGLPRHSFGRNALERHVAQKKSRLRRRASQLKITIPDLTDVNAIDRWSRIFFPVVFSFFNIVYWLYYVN
T2 sequence (P18507 whole entry): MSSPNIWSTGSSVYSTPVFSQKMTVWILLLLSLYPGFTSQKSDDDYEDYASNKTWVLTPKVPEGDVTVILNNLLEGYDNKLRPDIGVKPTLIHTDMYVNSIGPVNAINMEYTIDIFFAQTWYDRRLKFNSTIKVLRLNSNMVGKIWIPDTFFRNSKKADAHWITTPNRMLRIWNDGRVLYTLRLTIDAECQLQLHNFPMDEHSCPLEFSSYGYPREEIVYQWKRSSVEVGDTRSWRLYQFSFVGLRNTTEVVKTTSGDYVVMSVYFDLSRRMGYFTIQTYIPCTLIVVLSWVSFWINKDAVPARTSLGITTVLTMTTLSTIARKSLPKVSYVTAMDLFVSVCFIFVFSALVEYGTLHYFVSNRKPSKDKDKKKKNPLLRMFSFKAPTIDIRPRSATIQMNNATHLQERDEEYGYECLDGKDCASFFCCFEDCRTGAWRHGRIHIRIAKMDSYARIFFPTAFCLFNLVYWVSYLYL
As to the kind of experiment: Displacement of [3H]Ro15-1788 from recombinant GABA-A alpha1beta2gamma2 receptor benzodiazepine binding site (unknown origin) after 1 hr. In kind it is protein-complex assay. The procedure, abridged:
as §2

In assay [6] the test system is Rattus norvegicus. As to the kind of experiment: Procognitive effect in Harlan Wistar rat assessed as decrease in exploring time of unfamiliar rat during social investigatory behaviour at 1 to 10 mg/kg, po administered 30 mins prior to testing measured for 5 mins by social learning test relative to control. Format: functional, organism-based.
Assay [7] has as its system Rattus norvegicus. As to the kind of experiment: Procognitive effect in Harlan Wistar rat assessed as exploring time of familiar rat during social investigatory behaviour at 3 mg/kg, po administered 30 mins prior to testing measured for 5 mins by social learning test (reference value: 27.6 secs). In kind it is functional.
The test system of assay [8] is Rattus norvegicus. As to the kind of experiment: Procognitive effect in Harlan Wistar rat assessed as exploring time of familiar rat during social investigatory behaviour at 10 mg/kg, po administered 30 mins prior to testing measured for 5 mins by social learning test (reference value: 27.6 secs). In kind it is functional.
In assay [9] the test system is Rattus norvegicus. The assay is described as follows: Procognitive effect in Harlan Wistar rat assessed as exploring time of familiar rat during social investigatory behaviour at 1 mg/kg, po administered 30 mins prior to testing measured for 5 mins by social learning test (reference value: 27.6 secs). In kind it is functional.

Here are results for one molecule from ChEMBL document CHEMBL2346497, “Synthesis of novel cognition enhancers with pyrazolo[5,1-c][1,2,4]benzotriazine core acting at γ-aminobutyric acid type A (GABA(A)) receptor” (Bioorg Med Chem, 2013).

Calls of active or inactive are those of the source. The calls are words filed in the database; no cut-off is given here.

One may read the inhibition as the share of the control response that was lost under treatment. Broadly, the Ki is a dissociation constant, usually derived from enzyme kinetics or from competition with a known ligand. On to `Cc1cnn2c1n[n+]([O-])c1ccc(OCc3ccncc3)cc12`, for which the result with Rattus norvegicus [1] and with Rattus norvegicus [6] was inactive. The outcome in the assay on Rattus norvegicus [2] was Active. Moreover, the inhibition was 36% in [3] and 5% in assay [4]. In addition, the Ki in assay [5] came out at 22.7 nM. Further, the Time amounted to 43.2 s in the assay with Rattus norvegicus [7], 41.4 s in the assay on Rattus norvegicus [8] and 33.2 s in the assay on Rattus norvegicus [9].
